Several values for one entry are separate records, joined by “and”; a condition that tells them apart may be missing. Equal values may be shown once.
What was measured:
[1] = biological target: Human enolase 1 (ENO1) (Homo sapiens, UniProt P06733); assay: FTS assay with negative control protein; format: binding; conditions: 10, 25, 50 and 100 μM ligand
Method in brief: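 Human enolase 1 was mixed with SYPRO Orange dye in 100 mM HEPES pH 7.5 with 150 mM NaCl. Ligands were dispensed acoustically from a DMSO stock. Plates were scanned from 10 to 80 °C at 1.5 °C min-1 on a real-time PCR instrument, reading fluorescence every 10 s. Stabilisation was judged from the melting temperature shift (ΔTm), background reduction and melting-curve shape.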

[2] = biological target: T1, StAcrR (Salmonella enterica subsp. enterica serovar Typhimurium, UniProt Q7CR15); assay: Competition FP assay in the presence of Pf; format: binding; conditions: for IC50: IC50, competition FP, 10 μM StAcrR and 100 nM Pf
[3] = biological target: T1, StAcrR; assay: Fluorescence-based thermal shift; format: binding; conditions: for FTS rank (Table S1): rank among hits of the SPC2-ECH008 library screen; for dose-dependent effect on StAcrR thermal stability: 2.5-100 μM ligand
[4] = tested on: EcAcrR-Glu67Ala mutant; conditions: ref Li et al., 2007, Su et al.; cited from earlier work
[5] = biological target: T1, StAcrR; assay: Fluorescence polarization; format: binding
[6] = biological target: human ENO1 (Homo sapiens, UniProt P06733); assay: FP binding assay with negative control protein; conditions: ENO1 up to 100 μM
human ENO1, sequence (P06733 whole entry): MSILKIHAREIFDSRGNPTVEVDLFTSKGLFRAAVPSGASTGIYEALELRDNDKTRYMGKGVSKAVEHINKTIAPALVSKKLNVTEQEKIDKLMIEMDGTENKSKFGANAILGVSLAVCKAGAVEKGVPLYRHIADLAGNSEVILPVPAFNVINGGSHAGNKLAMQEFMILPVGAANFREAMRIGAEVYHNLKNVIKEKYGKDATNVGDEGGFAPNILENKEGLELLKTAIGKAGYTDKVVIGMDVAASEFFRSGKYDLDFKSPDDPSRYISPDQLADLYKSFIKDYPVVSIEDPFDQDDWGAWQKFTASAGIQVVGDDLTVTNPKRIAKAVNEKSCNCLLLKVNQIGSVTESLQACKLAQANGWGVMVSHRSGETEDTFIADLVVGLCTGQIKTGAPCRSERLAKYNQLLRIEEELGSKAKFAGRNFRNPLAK

Human enolase 1 (ENO1), sequence (P06733 whole entry): as above

Compound	IC50 [2]	FTS rank (Table S1) [3]	dose-dependent effect on StAcrR thermal stability [3]	other results
Cc1cc(N)c2ccccc2[n+]1CCCCCCCCCC[n+]1c(C)cc(N)c2ccccc21 [Dequalinium chloride, dequalinium]	22.5 µM	14		effect on thermal stability of human enolase 1 [1]: no effect; change of Tm of StAcrR ([3]; below 10 μM ligand): did not notably change
O=C(NC(=O)c1c(F)cccc1F)Nc1ccc(Cl)cc1 [Diflubenzuron, diflubenzuron]				competition with Pf for binding ([2]; negative control ligand): did not compete
C[C@]12CC[C@@H]3c4ccc(OC(=O)N(CCCl)CCCl)cc4CC[C@H]3[C@@H]1CC[C@@H]2O [Estramustine, estramustine]	~18 µM and 18 µM	5	Apparent increase in the StAcrR thermal stability at very low concentrations	
CC[n+]1c(-c2ccccc2)c2cc(N)ccc2c2ccc(N)cc21 [Et, ethidium]				binding by the Glu67Ala mutant of EcAcrR [4]: abolishment of the binding; Kd [5]: 67.3 ± 4.6 µM
C[C@]12CC[C@@H]3c4ccc(O)cc4C[C@@H](CCCCCCCCC[S+]([O-])CCCC(F)(F)C(F)(F)F)[C@H]3[C@@H]1CC[C@@H]2O (stereo partly shown) [Fulvestrant, fulvestrant]	40.1 µM	1	Apparent increase in the StAcrR thermal stability at very low concentrations	
COC1=C(OC)C(=O)C(CCCCCCCCCCO)=C(C)C1=O [Idebenone, idebenone]	2.8 µM	2	required higher concentrations	
Nc1ccc2cc3ccc(N)cc3nc2c1 [Pf, proflavine]				binding by the Glu67Ala mutant of EcAcrR [4]: abolishment of the binding; FP increase with human ENO1 [6]: No FP increase; Kd [5]: 3.9 ± 0.1 µM; affinity to StAcrR relative to Et and R6G ([5]; ratio of FP Kd values): over 10 fold
C[C@]12CC[C@H](O)CC1=CC[C@@H]1[C@@H]2CC[C@]2(C)C(=O)CC[C@@H]12 [Prasterone, prasterone]	5.4 µM	6	required higher concentrations	FTS rank (Table S1) ([3]; listed as prasterone): 9
CC/N=c1\cc2oc3cc(NCC)c(C)cc3c(-c3ccccc3C(=O)OCC)c-2cc1C [R6G, rhodamine 6G]				binding by the Glu67Ala mutant of EcAcrR [4]: abolishment of the binding; Kd [5]: 43.7 ± 1.3 µM
CC(C)c1nc(CN(C)C(=O)N[C@H](C(=O)N[C@@H](Cc2ccccc2)C[C@H](O)[C@H](Cc2ccccc2)NC(=O)OCc2cncs2)C(C)C)cs1 [Ritonavir, ritonavir]		4	Apparent increase in the StAcrR thermal stability at very low concentrations	
CSc1nc2cc(Cl)c(Oc3cccc(Cl)c3Cl)cc2[nH]1 [Triclabendazole, triclabendazole]	25.7 µM	3	required higher concentrations	

— article PMC6886526 (Journal of structural biology, 2016)
